Among the data in the array DNA melting data of Ke et al. (doi:10.1101/2024.01.08.574731) are folding enthalpy and Tm values, retold here.

Data set [1] is described as follows: folding enthalpy; higher = less favourable; fluorescence melt of hairpins on a sequencing array, two-state fit. Particulars: sodium 0.088 M. Summed up: (§1)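 Melting temperature and folding enthalpy were obtained by bootstrapped two-state fitting. Fits used Cy3 fluorescence of library hairpins with annealed Cy3 and quencher oligos on a sequenced MiSeq flow cell, imaged in 50 mM Na-HEPES pH 8.0, 25 mM NaCl in 2.5 °C steps up to 60 °C and normalised to pre-quench Cy3 and control constructs. Four replicates were combined by inverse-variance weighting, and fitted temperatures were raised by 9.35 °C to match UV melts.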

A short description of data set [2]: melting temperature; fluorescence melt of hairpins on a sequencing array, two-state fit, raised by 9.35 °C to match UV melts. The following applies: sodium 0.088 M. Summed up:
as §1

Consider CGTTGGAAACAACG (((((....))))), for which, in data set [1], the folding enthalpy is -30.3 kcal/mol. Further, the Tm in data set [2] was found to be 52.9 °C.
For GATCAACCTTTGATC ((((((...)))))), in that order: -32.4 kcal/mol and 42 °C.
As for GGCAGCGAAAGCTGTGCC ((((((....)))..))), the folding enthalpy in data set [1] was -13.2 kcal/mol. In addition, the Tm in data set [2] worked out at 51 °C.
For GATCACGAAAGTGGGATC ((((((....)))..))), in that order: -15.6 kcal/mol and 38 °C.
For GGAAATGGAAACACTTCC ((((.((....)).)))), in that order: -31.5 kcal/mol and 30.2 °C.
In the case of GTCGGCGGAAACGCTGAC (((.(((....))).))), the folding enthalpy in data set [1] is -39.3 kcal/mol. Also, the Tm in data set [2] came out at 63.1 °C.
The matching figures for GCGGCAGTCCGC ((((....)))): -23.7 kcal/mol and 59.7 °C.
The matching figures for GCTATCGAAAGATTCAGC ((((((....)))..))): -11.6 kcal/mol and 29.6 °C.
On to GATCCTCGCAGGATC ((((((...)))))), for which, in data set [1], the folding enthalpy is -33.8 kcal/mol. Besides, the Tm in data set [2] was 55.5 °C.
Regarding GCGTCGAGACGC ((((....)))), the folding enthalpy in data set [1] is -25.2 kcal/mol. Further, the Tm in data set [2] is 61 °C.
GTAACCGCGAAAGCGTAC (((..(((....)))))): in data set [1], the folding enthalpy was -8.01 kcal/mol. In addition, the Tm in data set [2] was determined as 28.4 °C.
For GTTAGCGAAAGCTTAAC ((((((....))).))), in that order: -13.9 kcal/mol and 42.8 °C.
As to GACTTAGGAAACTAGGTC (((.(((....))).))), the folding enthalpy in data set [1] was -32.1 kcal/mol. In addition, the Tm in data set [2] was 36.8 °C.
For GCGGCTGGAAACAGCCAC (.(((((....))))).), in that order: -11.8 kcal/mol and 51.8 °C.
For GATCTTGCCTAAGATC ((((((....)))))), in that order: -39.2 kcal/mol and 48.2 °C.
As for AGCTGGAAACAGCT (((((....))))), in data set [1], the folding enthalpy is -23.3 kcal/mol. Moreover, the Tm in data set [2] came to 54.3 °C.
For the sequence GTGGACGAAAGTCATCAC ((((((....)))..))), the folding enthalpy in data set [1] was -13.1 kcal/mol. Also, the Tm in data set [2] was found to be 36.3 °C.
The matching figures for GATCTTGAGTAAGATC ((((((....)))))): -25.4 kcal/mol and 40.4 °C.
The matching figures for GACCCTGAAAAGGGTC ((((((....)))))): -33.7 kcal/mol and 67.5 °C.
The matching figures for GTGTGCGGAAACACACAC (((((.(....).))))): -36.2 kcal/mol and 51.8 °C.
CGTACGGAAACGTGGACG ((((((....)))..))): in data set [1], the folding enthalpy was -15.1 kcal/mol. Also, in data set [2], the Tm turned out to be 35.2 °C.
For GCATCCGAAAGGAGGTGC ((((((....)))..))), in that order: -24.9 kcal/mol and 48.1 °C.
Consider GAGAGGGGAAACCCTCTC (((((((....))))))), for which the folding enthalpy in data set [1] was -39 kcal/mol. The Tm in data set [2] stood at 63.5 °C.
The matching figures for GGAAGAGGAAACTCTCCC ((.((((....)))).)): -18.2 kcal/mol and 32.9 °C.
For GCCCCAGCGAAAGCTGGC (((..(((....)))))), in that order: -5.59 kcal/mol and 37.9 °C.
For GTTCCACGAAAGTGCAAC (((.(((....))).))), in that order: -16.9 kcal/mol and 33.5 °C.
For GCCTTAGAAATAAGGC ((((((....)))))), the folding enthalpy in data set [1] was -30.2 kcal/mol. In addition, the Tm in data set [2] was 52.9 °C.
Turning to GAACGTGGAAACATGTTC ((((.((....)).)))), in data set [1], the folding enthalpy is -36.2 kcal/mol. Moreover, in data set [2], the Tm worked out at 47.2 °C.
On to GTTCATGGAAACATGGAC ((.((((....)))).)), for which, in data set [1], the folding enthalpy was -27.7 kcal/mol. Besides, the Tm in data set [2] was 46.3 °C.
The matching figures for GGTCTACGAAAGTAACC (((.(((....)))))): -24 kcal/mol and 34.3 °C.
Regarding GATCTAGCTCTAGATC ((((((....)))))), the folding enthalpy in data set [1] is -33.1 kcal/mol. For the same sequence, in data set [2], the Tm was 45.2 °C.
As to GATCTGGACACAGATC ((((((....)))))), the folding enthalpy in data set [1] is -38.8 kcal/mol. Besides, the Tm in data set [2] came to 58.5 °C.
For GCCGCCGGAAACAGCGGC (((((.(....).))))), in that order: -37.4 kcal/mol and 66.4 °C.
For GCGATACCTCGC ((((....)))), in that order: -24.9 kcal/mol and 51.4 °C.
For GTATGCGGAAACGCATAC (((((((....))))))), in that order: -33.5 kcal/mol and 68.2 °C.
Regarding GTGGGTGGAAACACCCGC (.(((((....))))).), the folding enthalpy in data set [1] was -22.7 kcal/mol. Moreover, the Tm in data set [2] worked out at 63.3 °C.
For the sequence GATCTTTGTCAAGATC ((((((....)))))), in data set [1], the folding enthalpy is -33 kcal/mol. In addition, the Tm in data set [2] stood at 39.9 °C.
For GTCTACGGAAACGTAGGC (.(((((....))))).), in that order: -29.2 kcal/mol and 51.2 °C.
For GATCACTATCGTGATC ((((((....)))))), in that order: -41.2 kcal/mol and 55.1 °C.
The matching figures for GCAATGCGAAAGCCGTGC (((..((....))..))): -20.4 kcal/mol and 35.4 °C.
With GTACGTGGAAACACACAC ((..(((....)))..)), in data set [1], the folding enthalpy is -10.8 kcal/mol. Besides, the Tm in data set [2] came out at 27.4 °C.
The matching figures for GTCATGCGAAAGCAGGAC (((.(((....))).))): -32.2 kcal/mol and 67.7 °C.
The matching figures for GCCGCATCGAAAGATGGC (((..(((....)))))): -11.4 kcal/mol and 46.9 °C.
As to GATCTGATCCAGATC ((((((...)))))), the folding enthalpy in data set [1] was -35.2 kcal/mol. The Tm in data set [2] was determined as 47.6 °C.
For GTTTGTGGAAACACGAAC (((.(((....))).))), the folding enthalpy in data set [1] was -36 kcal/mol. Also, the Tm in data set [2] amounted to 49 °C.
The matching figures for GGCAACGAAAGTTCGCC ((((((....))).))): -22.9 kcal/mol and 51.6 °C.
The matching figures for GTACGACGAAAGTCATAC (((.(((....))).))): -19 kcal/mol and 39.4 °C.
The matching figures for GTGCGCGAAAGCGCTCAC ((((((....)))..))): -7.75 kcal/mol and 40.4 °C.
On to GATCCACCCATGGATC ((((((....)))))), for which, in data set [1], the folding enthalpy was -34.2 kcal/mol. In data set [2], the Tm turned out to be 50.7 °C.
Consider GGGAGCGGAAACGTTCCC ((((.((....)).)))), for which, in data set [1], the folding enthalpy was -48.9 kcal/mol. For the same sequence, in data set [2], the Tm is 55.5 °C.
With CGAACGGAAACGTCTCG ((((((....))).))), the folding enthalpy in data set [1] is -29.3 kcal/mol. The Tm in data set [2] was determined as 36.8 °C.
The matching figures for GTGCAGGGAAACCTGTAC ((.((((....)))).)): -36.1 kcal/mol and 49.6 °C.
For GGTCTCTCGAAAGAGACC (((..(((....)))))), in that order: -35.3 kcal/mol and 60.5 °C.
The matching figures for GCGTTAGGAAACTAGCGC (((.(((....))).))): -46.9 kcal/mol and 52.4 °C.
Regarding GATCACACAAGTGATC ((((((....)))))), the folding enthalpy in data set [1] is -42.4 kcal/mol. Further, the Tm in data set [2] was determined as 56.2 °C.
On to GCGTGAATACGC ((((....)))), for which, in data set [1], the folding enthalpy was -31.3 kcal/mol. The Tm in data set [2] was found to be 61.2 °C.
In the case of GTGGGCGAAAGCCGGCAC ((((((....)))..))), the folding enthalpy in data set [1] is -12.1 kcal/mol. In addition, the Tm in data set [2] came out at 45.8 °C.
For GATCGGTATCCGATC ((((((...)))))), the folding enthalpy in data set [1] was -40.8 kcal/mol. Moreover, the Tm in data set [2] was 57.4 °C.
For GCCCTCCGAAAGGACGGC (((.(((....))).))), in that order: -40.7 kcal/mol and 50.4 °C.
For GCTAAGCGAAAGCTTTGC ((.((((....)))).)), in that order: -30.6 kcal/mol and 59.5 °C.
The matching figures for GCTCCGCGAAAGCGCTGC ((..(((....)))..)): -12.3 kcal/mol and 37.4 °C.
GATCCTTCAGAGGATC ((((((....)))))): the folding enthalpy in data set [1] is -48.2 kcal/mol. Moreover, in data set [2], the Tm was 51.6 °C.
For GTTTCTGGAAACGGAAAC (((((.(....).))))), in that order: -31.8 kcal/mol and 45.5 °C.
The matching figures for GGCGTGTCGAAAGACGCC (((..(((....)))))): -23.6 kcal/mol and 58.7 °C.
The matching figures for CGGAACGGAAACGTGCCG (((.(((....))).))): -44.3 kcal/mol and 56 °C.
Regarding GCGTTCGGAAACGGATGC ((.(.((....)).).)), in data set [1], the folding enthalpy is -33.1 kcal/mol. The Tm in data set [2] was 44.7 °C.
On to GACAGCGGAAACGTTGTC ((((.((....)).)))), for which the folding enthalpy in data set [1] was -37.2 kcal/mol. In addition, in data set [2], the Tm was 51.9 °C.
For GTCTAATCGAAAGATGAC (((..(((....)))))), in that order: -14.8 kcal/mol and 31.6 °C.
The matching figures for GCCCTCACGAAAGTGGGC (((..(((....)))))): -19.4 kcal/mol and 53.5 °C.
For GTCGCCGAAAGGCAGAC ((((((....))).))), in that order: -17.7 kcal/mol and 61.7 °C.
On to GTTAAAGGAAACTTTAGC (.(((((....))))).), for which the folding enthalpy in data set [1] is -20.6 kcal/mol. The Tm in data set [2] was found to be 27.6 °C.
For GTAACCGGAAACAGTTAC (((((.(....).))))), in that order: -21.2 kcal/mol and 32.9 °C.
For the sequence GAAACTGGAAACAGTTTC (((((((....))))))), the folding enthalpy in data set [1] is -51.5 kcal/mol. Moreover, the Tm in data set [2] came out at 56.9 °C.
The matching figures for CGAACGGAAACGTCCTCG ((((((....)))..))): -11.4 kcal/mol and 26.2 °C.
